Source: ChEMBL document CHEMBL4011658 (J Med Chem, 2017)
≈ marks a conversion by molar mass, not a printed value. Calls of active or inactive are those of the source. No cut-off for these calls is given here.

What was measured:
[1] = Selectivity index, ratio of cytotoxicity against African green monkey VERO cells to IC50 for Cryptococcus neoformans ATCC 90113; assay type: toxicity, cell-based; details: read-out: Selectivity Index
SK-MEL = assay: Cytotoxicity against human SK-MEL cells assessed as reduction in cell viability after 48 hrs by neutral red uptake assay; assay type: cell-based
In short: (§1)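 Cells seeded at 25 000 per well and grown 24 h to confluence, then exposed to peptides up to 10 μg/mL for 48 h; viability by modified neutral red uptake; doxorubicin positive control, DMSO negative control.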

Escherichia coli = assay: Antibacterial activity against Escherichia coli ATCC 35218 after 16 to 20 hrs by alamar blue dye based CLSI method; assay type: functional
Cryptococcus neoformans = assay: Antifungal activity against Cryptococcus neoformans ATCC 90113 after 70 to 74 hrs by alamar blue dye based CLSI method; assay type: functional
Aspergillus = assay: Antifungal activity against Aspergillus; assay type: functional
[2] = Selectivity index, ratio of cytotoxicity against human BT549 cells to IC50 for Cryptococcus neoformans ATCC 90113; assay type: toxicity, cell-based; details: read-out: Selectivity Index
SK-OV-3 = assay: Cytotoxicity against human SKOV3 cells assessed as reduction in cell viability after 48 hrs by neutral red uptake assay; assay type: cell-based; details: sk-ov-3, 48 h; in short: as §1
[3] = Selectivity index, ratio of cytotoxicity against human SK-MEL cells to IC50 for Cryptococcus neoformans ATCC 90113; assay type: toxicity, cell-based; details: read-out: Selectivity Index
Candida = assay: Antifungal activity against Candida; assay type: functional
[4] = Selectivity index, ratio of cytotoxicity against human SKOV3 cells to IC50 for Cryptococcus neoformans ATCC 90113; assay type: toxicity, cell-based; details: read-out: Selectivity Index
BT-549 = assay: Cytotoxicity against human BT549 cells assessed as reduction in cell viability after 48 hrs by neutral red uptake assay; assay type: cell-based; details: bt-549, 48 h; in short: as §1
LLC-PK1 = assay: Cytotoxicity against pig LLC-PK1 cells assessed as reduction in cell viability after 48 hrs by neutral red uptake assay; assay type: cell-based, Sus scrofa; details: llc-pk1, 48 h; in short: as §1
Vero = assay: Cytotoxicity against African green monkey Vero cells assessed as reduction in cell viability after 48 hrs by neutral red uptake assay; assay type: cell-based; details: chlorocebus sabaeus; in short: as §1
[5] = Selectivity index, ratio of cytotoxicity against pig LLC-PK1 cells to IC50 for Cryptococcus neoformans ATCC 90113; assay type: toxicity, cell-based; details: read-out: Selectivity Index

| MIC (Cryptococcus neoformans) [mg/L] | Structure (SMILES) | selectivity ratio [1] | Activity (SK-MEL) [µg/mL] | Activity (Escherichia coli) | IC50 (Cryptococcus neoformans) [mg/L] | MFC (Cryptococcus neoformans) [mg/L] | Activity (Aspergillus) | selectivity ratio [2] | Activity (SK-OV-3) [µg/mL] | selectivity ratio [3] | Activity (Candida) | selectivity ratio [4] | Activity (BT-549) [µg/mL] | Activity (LLC-PK1) [µg/mL] | Activity (Vero) [µg/mL] | selectivity ratio [5] |
| --- | --- | --- | --- | --- | --- | --- | --- | --- | --- | --- | --- | --- | --- | --- | --- | --- |
| 5 (≈ 5.83 µM) | COC(=O)[C@H](Cc1c[nH]c(-c2ccc(C(C)(C)C)cc2)n1)NC(=O)[C@H](Cc1c[nH]c2ccccc12)NC(=O)[C@H](Cc1c[nH]c(-c2ccc(C(C)(C)C)cc2)n1)NC(=O)OC(C)(C)C | > 7.9 | > 10 | inactive | 1.27 (≈ 1.48 µM) | 5 (≈ 5.83 µM) | inactive | > 7.9 | > 10 | > 7.9 | inactive | > 7.9 | > 10 | > 10 | > 10 | > 7.9 |
| 10 (≈ 13.4 µM) | Cc1ccc(-c2nc(C[C@H](NC(=O)[C@H](Cc3c[nH]c4ccccc34)NC(=O)[C@@H](N)Cc3c[nH]c(-c4ccc(C)cc4)n3)C(=O)NCc3ccccc3)c[nH]2)cc1 | > 1.8 | > 10 | inactive | 5.56 (≈ 7.43 µM) | 10 (≈ 13.4 µM) | inactive | > 1.8 | > 10 | > 1.8 | inactive | > 1.8 | > 10 | > 10 | > 10 | > 1.8 |
| > 20 | Cc1ccc(-c2nc(C[C@H](NC(=O)OC(C)(C)C)C(=O)N[C@@H](Cc3c[nH]c4ccccc34)C(=O)N[C@@H](Cc3c[nH]c(-c4ccc(C)cc4)n3)C(=O)NCc3ccccc3)c[nH]2)cc1 |  | > 10 | inactive | 12.6 (≈ 14.9 µM) | > 20 | inactive |  | > 10 |  | inactive |  | > 10 | > 10 | > 10 |  |
|  | CC(C)(C)OC(=O)N[C@@H](Cc1c[nH]c(-c2ccc(C(C)(C)C)cc2)n1)C(=O)N[C@@H](Cc1c[nH]c2ccccc12)C(=O)N[C@@H](Cc1c[nH]c(-c2ccc(C(C)(C)C)cc2)n1)C(=O)NCc1ccccc1 |  | > 10 | inactive | > 20 |  | inactive |  | > 10 |  | inactive |  | > 10 | > 10 | > 10 |  |
|  | COC(=O)[C@H](Cc1c[nH]c(-c2ccc(-c3ccccc3)cc2)n1)NC(=O)[C@H](Cc1c[nH]c2ccccc12)NC(=O)[C@H](Cc1c[nH]c(-c2ccc(-c3ccccc3)cc2)n1)NC(=O)OC(C)(C)C |  | > 10 | inactive | > 20 |  | inactive |  | > 10 |  | inactive |  | > 10 | > 10 | > 10 |  |
|  | CC(C)(C)OC(=O)N[C@@H](Cc1c[nH]c(-c2ccc(-c3ccccc3)cc2)n1)C(=O)N[C@@H](Cc1c[nH]c2ccccc12)C(=O)N[C@@H](Cc1c[nH]c(-c2ccc(-c3ccccc3)cc2)n1)C(=O)NCc1ccccc1 |  | > 10 | inactive | > 20 |  | inactive |  | > 10 |  | inactive |  | > 10 | > 10 | > 10 |  |
